Compound activity (PubChem)
Tb hexokinase: T. brucei hexokinase 1 inhibition. AID 1430. recombinant TbHK1, G6PDH-coupled NADH A340. inhibition, % at 10 µM. hit rate 0.11% among 220,000;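 active = inhibition of 50% or more in the single-dose primary screen; inactive = inhibition below 50%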
p97 ATPase inh: human p97 ATPase inhibition. P55072. recombinant p97 ATPase, Kinase-Glo ATP luminescence, 3 h. inhibition, % at 8 µM. hit rate 0.42% among 220,000; in the data active = inhibition above about 15%;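 also: 0% = DMSO vehicle and 100% = wells lacking enzyme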
RanGTP-Impb inh: disruptors of Ran-importin-beta complex formation – biochemical, FRET, CFP-Ran, YFP-importin-beta, homogeneous, primary screen; inhibition, % (no concentration beside the values); hit rate 1.1% among 300,000; cell-free CFP-Ran/YFP-importin-beta FRET ratio;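 active = more than half of the replicate wells show a fall in the fluorescence ratio signal beyond about 16%, limit read from the data, passing the limit was not always enough; inconclusive = exactly half of the replicate wells pass the set limit; inactive = fewer than half of replicates pass the limit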;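 also: 0% = DMSO wells and 100% = Ran loaded with GDP instead of GTP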
Hck Nef HTS: human Hck-Nef kinase inhibition; P08631; Recombinant Hck-YEEI plus Nef, Z-Lyte FRET kinase assay; inhibition, % at 20 µM; hit rate 0.68% among 220,000; AID 463187;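 active = Hck-Nef kinase inhibition above about 50%, limit read from the data; inactive = inhibition below that limit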;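 also: 0% = DMSO with Hck plus Nef and 100% = Hck alone without Nef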
Target sequence (P08631 whole entry, looked up): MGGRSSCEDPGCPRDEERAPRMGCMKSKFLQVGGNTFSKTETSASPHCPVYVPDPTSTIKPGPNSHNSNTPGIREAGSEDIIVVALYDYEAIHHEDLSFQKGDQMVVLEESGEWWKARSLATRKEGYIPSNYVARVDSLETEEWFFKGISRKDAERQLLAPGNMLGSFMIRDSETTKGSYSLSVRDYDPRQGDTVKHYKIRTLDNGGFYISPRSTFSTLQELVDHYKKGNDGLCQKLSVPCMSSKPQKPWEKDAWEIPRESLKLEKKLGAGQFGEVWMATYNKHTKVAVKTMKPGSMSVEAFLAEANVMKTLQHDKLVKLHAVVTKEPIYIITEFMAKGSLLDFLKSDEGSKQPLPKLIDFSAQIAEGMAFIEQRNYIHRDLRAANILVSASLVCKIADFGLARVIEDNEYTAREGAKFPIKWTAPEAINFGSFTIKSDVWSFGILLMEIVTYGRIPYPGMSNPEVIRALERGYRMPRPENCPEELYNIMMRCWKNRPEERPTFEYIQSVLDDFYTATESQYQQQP
Runt-CBFb FRET: Runt domain-CBFb interaction inhibition; Q01196+Q13951; Cerulean-Runt/Venus-CBFb FRET ratio 530/480, 1 h; inhibition, % at 20 µM; hit rate 0.46% among 220,000; AID 1496;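 active = inhibition over about 50% at 20 µM in the single-dose screen, limit read from the data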;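 also: 0% = DMSO wells and 100% = excess unlabeled CBFb competitor control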
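Doses: 20 µM compound in 1% DMSO | Material: Cerulean-labeled Runt domain protein | Amount: Each fluorescent fusion protein 100 nM | Schedule: Two 1 h room-temperature incubations shielded from light | Measured by: FRET fluorescence | Evaluation: Loss of energy transfer signal | Controls: Unlabeled CBFb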
Runt-SMMHC FRET: inhibitors of human RUNX1 Runt domain binding to CBFb-SMMHC; Q01196+Q13951; Cerulean-Runt/Venus-CBFb-SMMHC FRET ratio 530/480, 1 h; inhibition, % at 20 µM; hit rate 0.74% among 220,000;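 active = mean inhibition across duplicate retests at 20 µM reaching about 50%, limit read from the data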;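 also: 0% = DMSO wells and 100% = wells with excess untagged CBFb-SMMHC; inhibitors lower the FRET ratio by blocking Runt binding to CBFb-SMMHC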
YIC counter: counter-screen for RanGTP-importin-beta inhibitors: YIC FRET probe; Purified YIC probe, intramolecular FRET ratio YFP/CFP; IC50, µM; shares compounds with RanGTP-Impb inh; hit rate 40% among 1,000;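 active = fitted half-maximal inhibitory concentration no more than tenfold above the top dose tested; inconclusive = flat fit with 30 to 70% activity, or poor fit; inactive = half-maximal concentration beyond tenfold above the top dose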
An asterisk follows results filed as active. A selection: hits, their analogues and other compounds. The true share with any hit is near 2.1%.

Cc1ccc(NC(=O)Cn2nc(C(F)(F)F)c3c2CCC3)cc1 was read as Tb hexokinase -3, p97 ATPase inh -5, RanGTP-Impb inh 22*, Hck Nef HTS 2, Runt-CBFb FRET 0, Runt-SMMHC FRET 3 and YIC counter >50.
CCCc1nc2nc(C)c(NS(=O)(=O)c3ccc(C(C)(C)C)cc3)c(=O)n2[nH]1 was read as RanGTP-Impb inh 0.
`COc1ccc(C(=O)N=S2CCN(C(=O)c3ccc(Cl)cc3)CC2)cc1` gave Tb hexokinase -5, p97 ATPase inh 6, RanGTP-Impb inh 1, Hck Nef HTS 7, Runt-CBFb FRET 2 and Runt-SMMHC FRET 0.
`CCOC(=O)c1ccc(NC(=O)CSc2nnc(C3CCCCC3)n2C)cc1` gave Tb hexokinase 7, p97 ATPase inh -3, RanGTP-Impb inh 16*, Hck Nef HTS 16, Runt-CBFb FRET -1, Runt-SMMHC FRET -4 and YIC counter >50.
Screening COc1ccc(N2Cc3ccccc3/C2=N\C(=O)Nc2ccccc2)cc1 returned Tb hexokinase -3, p97 ATPase inh 7, RanGTP-Impb inh 17*, Hck Nef HTS -14, Runt-CBFb FRET -2, Runt-SMMHC FRET -2 and YIC counter >50.
Cn1c(CC(=O)Nc2ccccc2F)nnc1SCC(=O)Nc1ccccc1Br was read as RanGTP-Impb inh 0.
CCOC(=O)c1c(NC(=O)c2cccc(N3C(=O)CCC3=O)c2)sc2c1CCN(CC)C2 was read as RanGTP-Impb inh 21* and YIC counter >50.
For Cc1cccn2c(=O)c(/C=C(\C#N)C(=O)NC3CCS(=O)(=O)C3)c(Oc3ccc(F)cc3)nc12 (stereo unspecified) the results were RanGTP-Impb inh 37* and YIC counter 18*.
CC(C)N1CCc2c(sc(NC(=O)c3ccc([N+](=O)[O-])o3)c2C(N)=O)C1 was read as RanGTP-Impb inh 10.
CCCn1c(O)c(C=Nc2ccccc2)sc1=S was read as Tb hexokinase -2, p97 ATPase inh 5, RanGTP-Impb inh 27*, Hck Nef HTS 12, Runt-CBFb FRET 21, Runt-SMMHC FRET 49 and YIC counter 12*.
`CCN(CC)Cc1c(O)ccc2c(C)c(CC(=O)OC)c(=O)oc12` gave Tb hexokinase -31, p97 ATPase inh 4, RanGTP-Impb inh 32*, Hck Nef HTS 73*, Runt-CBFb FRET 117*, Runt-SMMHC FRET 80* and YIC counter 14*.
c1ccc(-n2nnnc2-c2cnc(-c3cccnc3)nc2-c2cccs2)cc1 was read as Tb hexokinase -7, p97 ATPase inh 2, RanGTP-Impb inh 17*, Hck Nef HTS -5, Runt-CBFb FRET -3, Runt-SMMHC FRET -2 and YIC counter >50.
Screening Cc1cc(C)c(S(=O)(=O)Nc2ncccc2C)c(C)c1 returned RanGTP-Impb inh -1.
Screening OCC[C@H]1C[C@@H](O)[C@H](O)[C@@]2(CCCCO2)O1 returned RanGTP-Impb inh 4.
For COc1ccc(N=Cc2cc(Cc3ccccc3Cl)cc([N+](=O)[O-])c2O)cc1OC the results were Tb hexokinase -1, p97 ATPase inh 0, RanGTP-Impb inh 16*, Hck Nef HTS 25, Runt-CBFb FRET -6, Runt-SMMHC FRET -15 and YIC counter >50.
For NC(=O)N/N=C/c1ccccc1OC(=O)c1cc2ccccc2oc1=O the results were RanGTP-Impb inh 18* and YIC counter >50.
For Cc1[nH]c2ccccc2c1CCO the results were Tb hexokinase 4, p97 ATPase inh -3, RanGTP-Impb inh 6, Hck Nef HTS -1, Runt-CBFb FRET 43 and Runt-SMMHC FRET -2.
`CC(C)NC(=O)C1CC=CCC1C(=O)O` (stereo unspecified) gave Tb hexokinase 3, p97 ATPase inh 5, RanGTP-Impb inh 25*, Hck Nef HTS 4, Runt-CBFb FRET 0, Runt-SMMHC FRET 2 and YIC counter >50.
Screening O=C(Nc1ccc(-c2nc3ccc(NC(=O)c4cccs4)cc3[nH]2)cc1)c1cccs1 returned Tb hexokinase -92, p97 ATPase inh 2, RanGTP-Impb inh -7, Hck Nef HTS -5, Runt-CBFb FRET -30 and Runt-SMMHC FRET -41.
`Cc1c(OCC(=O)NCc2ccncc2)ccc2c3c(c(=O)oc12)CCC3` gave RanGTP-Impb inh 17* and YIC counter >50.
`Cc1cccc(C2=NN(c3ccc(Br)cc3)[C@@H](C(=O)N3CCOC3=O)[C@@H]2c2ccc(F)cc2)c1` gave Tb hexokinase -17, p97 ATPase inh -4, RanGTP-Impb inh 18*, Hck Nef HTS 1, Runt-CBFb FRET 18, Runt-SMMHC FRET 56 and YIC counter 35*.
For CC(C)CN(Cc1c(O)ccc2ccccc12)CC(C)C the results were Tb hexokinase 9, p97 ATPase inh -2, RanGTP-Impb inh 20*, Hck Nef HTS -4, Runt-CBFb FRET 8, Runt-SMMHC FRET -2 and YIC counter >50.
Cc1ccc(N(CC(=O)NCc2ccco2)C(=O)CCC(=O)Nc2nccs2)cc1C was read as RanGTP-Impb inh 3.
C[C@@H]1CN([C@H](C)CO)C(=O)c2cccc(NC(=O)c3ccc(-c4nccs4)cc3)c2O[C@@H]1CN(C)CC1CC1 was read as YIC counter >50.
Screening CCOC(=O)C1CCCN(C(=O)c2ccc(C)cc2O)C1 (stereo unspecified) returned Tb hexokinase -2, p97 ATPase inh 2, RanGTP-Impb inh 0, Hck Nef HTS 2, Runt-CBFb FRET 1 and Runt-SMMHC FRET -7.
O=C(NNc1cccc(Cl)n1)c1ccc(Cl)nc1 was read as Tb hexokinase -2, p97 ATPase inh 4, RanGTP-Impb inh 4, Hck Nef HTS 3, Runt-CBFb FRET 0 and Runt-SMMHC FRET 3.
CCCOC(=O)C1=C(C)NC2=C(C(=O)CC(C)(C)C2)C1c1ccc(N(C)C)cc1 (stereo unspecified) was read as Tb hexokinase -5, p97 ATPase inh 1, RanGTP-Impb inh 5, Hck Nef HTS 4, Runt-CBFb FRET 2 and Runt-SMMHC FRET 12.
